Experimental data reported in PubChem BioAssay.
A number with no mark means an inactive call. Inconclusive results are not listed. Active and inactive are the calls of the source.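 Rule for the calls, unless noted: active = inhibition over a set limit, the all-compound mean plus 3 SD, in both replicate runs; inconclusive = over that limit in just one replicate run; inactive = at or under that limit in both runs.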

How the values were obtained:
[1] = S. cerevisiae growth inhibition in permissive medium (OD615), pilot counter-assay for S. cerevisiae lifespan shortening project, permissive growth control (AID 705;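 active = growth inhibition above 25% in both replicates, a cutoff set 3 SD above the mean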); details: OD615, 24 h, at 10 µM, stronger effect = higher value
In short: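 System: S. cerevisiae with engineered DeaD lifespan system / Measured by: absorbance (optical density) at 615 nm / Read-out: reduction in yeast growth (OD615) / Times: 4 h cell pre-growth, 24 h exposure at 30 °C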

[2] = S. cerevisiae growth inhibition in restrictive medium, OD615, pilot screen, restrictive growth control, yeast lifespan reduction project (AID 706;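 active = growth inhibition above a set limit, 3 SD over mean compound inhibition, in both replicates, cut at about 43% in these data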;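 note: modified DeaD lifespan yeast strain shifted to restrictive glucose medium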); details: OD615, 48 h, at 10 µM, stronger effect = higher value
In short: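 System: Engineered S. cerevisiae DeaD strain | Buffer or medium: Glucose-based CSMM-D restrictive medium | Schedule: 4 h pre-incubation, 48 h exposure at 30 °C | Technique: Optical density at 615 nm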

[3] = doxorubicin toxicity protection in MRP-1 cells – H69AR cells, CellTiter-Glo, duplicate, MRP-1 activator project, pilot screen (AID 807;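 active = viability increase at or above a cutoff of the median across tested compounds plus 3 SD, cut at about 8.5% in these data, passing the limit was not always enough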;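 note: compound pretreatment 18-22 h then 72 h combined with doxorubicin; 0% = doxorubicin alone and 100% = vehicle without doxorubicin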); details: H69AR viability with doxorubicin, CellTiter-Glo luminescence; at 10 µM; stronger effect = higher value
[4] = viability of PTEN-null HCT116 cells – cell-based, HCT116 clonal line, CellTiter-Glo, pilot screen (AID 824;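 active = viability at or below 27.92% in each of two runs, the all-compound median minus 4 SD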;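 note: 0% = 20 µM Hyamine control and 100% = vehicle cell control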); details: HCT116 PTEN-deleted viability, 60 h, at 10 µM, stronger effect = lower value
[5] = RAM pathway blockade in budding yeast – dse1pr::URA3 reporter, 5-FOA selection, pilot screen (AID 869);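 note: 0% = DMSO wells with no growth and 100% = 10 µM 1-NA-PP1 with full growth; RAM network block rescues cells from 5-FOA so hits raise OD615 growth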; details: S. cerevisiae dse1pr::URA3 5-FOA growth, OD615, 2 d; at 10 µM; stronger effect = higher value; strain carries analog-sensitive mutant Cbk1 kinase
[6] = RAM signaling pathway blockade in yeast – S. cerevisiae, Pdr1DBD-CYC8 efflux-inhibited sensitized strain, primary screen (AID 1298;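 active = RAM network inhibition above 8.4% in each of two replicates, 3 SD over the compound average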;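 note: 0% = DMSO untreated cells without growth and 100% = 10 µM 1-NA-PP1 full growth; higher means more yeast growth rescued from 5-FOA killing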); details: S. cerevisiae cbk1-as DSE1-URA3 strain, 5-FOA growth OD615, 2 d; at 50 µM; stronger effect = higher value

Compound	growth inhibition [1] [%]	growth inhibition [2] [%]	viability increase [3] [%]	viability [4]	inhibition [5] [%]	RAM network inhibition [6] [%]
Cc1ccc(N(CC(=O)NCc2ccco2)S(=O)(=O)c2ccccc2)cc1	-10.9	-7.57	-4.6	87.2%	1.1	1.9
CCOC(=O)N1CCN(C(=O)C(CC(C)C)NC(=O)C2CCCCC2)CC1 (stereo unspecified)	-11.7	-4.5	-2.13	101%	0.455	1.59
COc1cccc(OCCOc2cccc(/C=N/n3cnnc3)c2)c1	6.03	21.9	-2.71	95.8%	1.62	0.36
CCS(=O)(=O)N1CCN(C(=O)c2cccs2)CC1	-9.68	-12.3	-1.23	100%	3.8	-0.05
C=CCC1(O)C(=O)N2C(=C1C(=O)N1CCOCC1)c1ccccc1CC2(C)C (stereo unspecified)	5.07	-8.41	-2.47	99.4%	0.41	2.11
COc1ccc(CCNC(=O)c2oc3ccc(S(=O)(=O)N4CCOCC4)cc3c2C)cc1OC	-0.835	-1.39	-4.32	78.8%	1.17	3.69
CCOc1c(Br)cc(C(N)=O)cc1OC	5.05	-3.4	-2.49	101%	0.87	2.56
C=C1c2ccc(C)cc2NC(=O)N1c1ccccc1	3.26	8.36	-3.76	94.2%	0.375	0.1
CCN(Cc1ccccc1)S(=O)(=O)c1ccc(C(=O)Nc2nnc(C3CC3)o2)cc1	-5.06	-18.6	-4.27	22.8% (active)	2.35	5.05
CC1=C(C(=O)N2CCOCC2)C(c2cc(C)cs2)NC(=O)N1 (stereo unspecified)	-9.44	2.88	-0.83	101%	2.48	3.08
O=C(c1ccsc1)N1CCN(C(=O)c2cccs2)CC1	-9.91	2.31	1.13	107%	2.04	0.97
CCn1nc(C(=O)NC2=NCCS2)c2ccccc2c1=O	9.05	-1.14	-2.76	104%	1.19	3.32
COc1ccc(CCNS(=O)(=O)c2ccc3c(c2)OCCO3)cc1OC	-9.32	-3.31	-1.53	89.9%	3.12	1.02
CCn1cc(C(=O)NCCCOC)c2cc(OC)c(OC)cc2c1=O	-10.7	0.745	-2.42	104%	2.5	3.59
O=C(Nc1ccc(S(=O)(=O)N2CCOCC2)cc1)C1COc2ccccc2O1 (stereo unspecified)	-6.88	-3.29	-1.63	104%	0.055	1.34
O=c1cc(NCc2ccco2)c2ccccc2o1	-2.07	-3.13	-4.38	96.7%	1.84	1.33
O=C(c1ccco1)N1CCCC(c2nc(-c3ccc(S(=O)(=O)NCc4ccccc4)cc3)no2)C1 (stereo unspecified)	-8.47	-27.3	-2.74	47.4%	1.58	3.3
CN(C)c1ccc(NC(=S)c2ccccn2)cc1	4.71	-11.2	-8.3	47.2%	1.82	3.01
CCSc1nsc(SCC)c1C(N)=O	-3.27	-11.2	-1.55	102%	0.83	1.14
CC(Sc1nc2c(c(=O)n(C)c(=O)n2C)n1Cc1cc2c(cc1Cl)OCO2)C(=O)O (stereo unspecified)	-10.7	-5.16	-0.64	99.9%	1.83	1.02
COc1ccc(Oc2coc3c(CN(C)C)c(O)ccc3c2=O)cc1	-5.32	-12.9	-7.46	95.3%	0.075	-0.21

Compound	growth inhibition [1] [%]	growth inhibition [2] [%]	viability increase [3] [%]	viability [4]	inhibition [5] [%]	RAM network inhibition [6] [%]
C/C(=C1/SC(=S)N(CCC(=O)O)C1=O)c1ccc(O)cc1	-5.09	-8.91	1.4	98.1%	1.2	0.45
Brc1ccc2ncnc(NCc3ccco3)c2c1	2.37	13	-7.68	35.5%	1.71	4.76
Cc1oc(-c2ccc(Cl)cc2)nc1CN1CCC(C(=O)N2CCc3ccccc3C2)CC1	-4.91	-16.6	-8.22	11.8% (active)	0.05	8.38
CCNc1nc(NCC)nc(OCCNS(=O)(=O)c2cc(C)ccc2C)n1	7.46	6.54	-2.5	95.3%	0.235	1.53
Cc1ccc(N2CC(C(=O)OCC(=O)C(C)(C)C)CC2=O)cc1 (stereo unspecified)	7.84	8.49	-1.06	101%	0.56	3.64
Cn1c(C(=O)NCCCN2CCN(c3ccccc3F)CC2)cc2c(=O)n(C)c3ccccc3c21	-3.28	-4.87	-8.02	54.9%	0.6	0.96
O=C(NCC1CCCO1)C1CCCCN1S(=O)(=O)c1ccc(F)cc1 (stereo unspecified)	-2.19	-9.73	-2.13	102%	0.075	1.44
O=c1c2cnn(-c3ccccc3)c2nc(-c2ccco2)n1-c1ccccc1	-4.83	-7.2	-5.59	55.4%	1.39	8.81
CCc1nnc2n1N=C(c1ccc(-c3cc(Cl)ccc3Cl)o1)CS2	9.53	26.5	-7.22	22.4% (active)	2.5	5.16
COc1cc(OC)cc(C(=O)Nc2cccc(C(C)=O)c2)c1	-6.17	-2.38	-2.42	89.9%	1.7	1.49
COc1ccc(S(=O)(=O)N2CCC(C(=O)N3CCN(c4ccccc4OC)CC3)CC2)cc1	-8.7	-3.36	-2.71	86.8%	-0.505	0
CCn1cc(S(=O)(=O)CC(=O)NC2CCCCC2)c2ccccc21	-9.89	-0.52	-1.1	97.4%	1.71	2.87
Cc1ccc(Cl)cc1N(CC(=O)N1CCCCCC1)S(C)(=O)=O	-9.3	10.7	-3.63	93.4%	0.635	1.37
Cc1nc2ccccc2c(=O)n1CCCO	-2.92	0.055	-2.52	96%	2.77	3.03
Cc1onc(-c2ccccc2)c1C(=O)Nc1ccc2c(C)cc(=O)oc2c1	-3.97	-0.655	-2.9	103%	3.31	2.2
CCOc1cc(C2NC(=O)NC(C)=C2C(=O)OC(C)CC)cc(Br)c1O (stereo unspecified)	-4.09	-10.5	-1.01	91.2%	2.17	2.16
CCC(C)C1C(C#N)=C(N)Oc2n[nH]c(C)c21 (stereo unspecified)	-0.17	7.77	-7.71	62.9%	0.79	6.1
CN(C)c1ccc(C(=O)Nc2ccc(S(=O)(=O)NC3=NCCCCC3)cc2)cc1	-6.28	-8.65	-3.44	99.4%	1.61	3.12
CC(Oc1ccc(Cl)cc1)C(=O)Nc1nccs1 (stereo unspecified)	-5.8	-5.78	-1.86	87%	1.31	2.7
O=C(CNC(=O)c1ccco1)OCc1ccc(Cl)cc1	-3.76	2.92	-2.32	102%	0.375	0.25
